Data as given in ChEMBL document CHEMBL1671686, “Carbapenem-resistant KPC-2-producing Escherichia coli in a Tel Aviv Medical Center, 2005 to 2008” (2010).
In brackets after ≈: the same amount, converted by molar mass.

Legend:
Type in all cases: functional
Escherichia coli [1] = assay: Antimicrobial activity against Escherichia coli isolate 547 expressing beta-lactamase KPC2, TEM and PFGE cluster 4 isolated from blood of patient by vitek-2 method in presence of beta-lactamase inhibitor Tazobactam
In short: (§1)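 Clinical carbapenem-resistant E. coli isolates collected at one hospital, February 2005 to October 2008. […] Susceptibilities came from automated Vitek-2 testing.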

Escherichia coli [2] = assay: Antimicrobial activity against Escherichia coli isolate 386 expressing beta-lactamase KPC2, CTX-M-15, OXA-9, TEM and PFGE cluster 1 isolated from wound of patient by vitek-2 method in presence of beta-lactamase inhibitor Tazobactam
In short: (§2)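 Antibiotic susceptibility of clinical carbapenem-resistant E. coli isolates (collected Feb 2005–Oct 2008) determined on the automated Vitek-2 system.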

Escherichia coli [3] = assay: Antimicrobial activity against Escherichia coli isolate 157 expressing beta-lactamase KPC2, CTX-M-15, TEM and PFGE cluster 3 isolated from urine of patient by vitek-2 method in presence of beta-lactamase inhibitor Tazobactam; conditions: isolate 157, Urine; in short: as §2
Escherichia coli [4] = assay: Antimicrobial activity against Escherichia coli DH10B by vitek-2 method in presence of beta-lactamase inhibitor Tazobactam; conditions: K-12 DH10B
In short: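 Plasmid-free recipient E. coli DH10B, used as the host for electroporation transformants, was tested for susceptibility on the automated Vitek-2 system.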

Escherichia coli [5] = assay: Antimicrobial activity against Escherichia coli isolate 543T expressing beta-lactamase KPC2 and PFGE cluster 4 isolated from synovial fluid of patient by vitek-2 method in presence of beta-lactamase inhibitor Tazobactam
In short: (§3)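 Transformants were made by electroporating purified plasmids from clinical isolates into E. coli DH10B. They were selected on LB agar with 100 μg/ml ampicillin and PCR-screened for blaKPC. Susceptibility was then tested on Vitek-2.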

Escherichia coli [6] = assay: Antimicrobial activity against Escherichia coli isolate 329T expressing beta-lactamase KPC2 and PFGE cluster 2 isolated from blood of patient by vitek-2 method in presence of beta-lactamase inhibitor Tazobactam; in short: as §3
Escherichia coli [7] = assay: Antimicrobial activity against Escherichia coli isolate 543 expressing beta-lactamase KPC2, CTX-M-15, TEM and PFGE cluster 4 isolated from synovial fluid of patient by vitek-2 method in presence of beta-lactamase inhibitor Tazobactam; in short: as §2
Escherichia coli [8] = assay: Antimicrobial activity against Escherichia coli isolate 1679T expressing beta-lactamase KPC2, TEM and PFGE cluster 6 isolated from peritoneal fluid of patient by vitek-2 method in presence of beta-lactamase inhibitor Tazobactam
In short: (§4)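 Test strains were E. coli DH10B transformants. Plasmids purified from the clinical isolates were electroporated in, transformants selected on LB agar with 100 μg/ml ampicillin, and colonies PCR-screened for blaKPC. Susceptibility of the transformants was then determined by automated Vitek-2 testing.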

Escherichia coli [9] = assay: Antimicrobial activity against Escherichia coli isolate 547T expressing beta-lactamase KPC2 and PFGE cluster 4 isolated from blood of patient by vitek-2 method in presence of beta-lactamase inhibitor Tazobactam; in short: as §4
Escherichia coli [10] = assay: Antimicrobial activity against Escherichia coli isolate 157T expressing beta-lactamase KPC2 and PFGE cluster 3 isolated from urine of patient by vitek-2 method in presence of beta-lactamase inhibitor Tazobactam; in short: as §3
Escherichia coli [11] = assay: Antimicrobial activity against Escherichia coli isolate 1679 expressing beta-lactamase KPC2, SHV-12, TEM and PFGE cluster 6 isolated from peritoneal fluid of patient by vitek-2 method in presence of beta-lactamase inhibitor Tazobactam; in short: as §2
Escherichia coli [12] = assay: Antimicrobial activity against Escherichia coli isolate 339 expressing beta-lactamase KPC2, TEM and PFGE cluster 5 isolated from peritoneal fluid of patient by vitek-2 method in presence of beta-lactamase inhibitor Tazobactam; in short: as §1
Escherichia coli [13] = assay: Antimicrobial activity against Escherichia coli isolate 544 expressing beta-lactamase KPC2, TEM and PFGE cluster 4 isolated from abscess of patient by vitek-2 method in presence of beta-lactamase inhibitor Tazobactam; in short: as §2
Escherichia coli [14] = assay: Antimicrobial activity against Escherichia coli isolate 360T expressing beta-lactamase KPC2, OXA-9 and PFGE cluster 1 isolated from urine of patient by vitek-2 method in presence of beta-lactamase inhibitor Tazobactam; in short: as §4
Escherichia coli [15] = assay: Antimicrobial activity against Escherichia coli isolate 540 expressing beta-lactamase KPC2, TEM and PFGE cluster 4 isolated from synovial fluid of patient by vitek-2 method in presence of beta-lactamase inhibitor Tazobactam; in short: as §1
Escherichia coli [16] = assay: Antimicrobial activity against Escherichia coli isolate 339T expressing beta-lactamase KPC2 and PFGE cluster 5 isolated from peritoneal fluid of patient by vitek-2 method in presence of beta-lactamase inhibitor Tazobactam; in short: as §4
Escherichia coli [17] = assay: Antimicrobial activity against Escherichia coli isolate 329 expressing beta-lactamase KPC2, CTX-M-2, TEM and PFGE cluster 2 isolated from blood of patient by vitek-2 method in presence of beta-lactamase inhibitor Tazobactam; in short: as §2
Escherichia coli [18] = assay: Antimicrobial activity against Escherichia coli isolate 360 expressing beta-lactamase KPC2, CTX-M-15, OXA-9, TEM and PFGE cluster 1 isolated from urine of patient by vitek-2 method in presence of beta-lactamase inhibitor Tazobactam; conditions: isolate 360, Urine; in short: as §2
Escherichia coli [19] = assay: Antimicrobial activity against Escherichia coli isolate 386T expressing beta-lactamase KPC2, OXA-9 and PFGE cluster 1 isolated from wound of patient by vitek-2 method in presence of beta-lactamase inhibitor Tazobactam; in short: as §4
Escherichia coli [20] = assay: Antimicrobial activity against Escherichia coli isolate 547T expressing beta-lactamase KPC2 and PFGE cluster 4 isolated from blood of patient by Etest
In short: (§5)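 Transformant strains. Plasmids purified from the clinical isolates were electroporated into E. coli DH10B. Transformants were selected on LB agar with 100 μg/ml ampicillin, and colonies were PCR-screened for blaKPC before susceptibility testing.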

Escherichia coli [21] = assay: Antimicrobial activity against Escherichia coli isolate 540 expressing beta-lactamase KPC2, TEM and PFGE cluster 4 isolated from synovial fluid of patient by Etest
Escherichia coli [22] = assay: Antimicrobial activity against Escherichia coli isolate 543T expressing beta-lactamase KPC2 and PFGE cluster 4 isolated from synovial fluid of patient by Etest; in short: as §5
Escherichia coli [23] = assay: Antimicrobial activity against Escherichia coli isolate 339 expressing beta-lactamase KPC2, TEM and PFGE cluster 5 isolated from peritoneal fluid of patient by Etest
Escherichia coli [24] = assay: Antimicrobial activity against Escherichia coli isolate 339T expressing beta-lactamase KPC2 and PFGE cluster 5 isolated from peritoneal fluid of patient by Etest; in short: as §5
Escherichia coli [25] = assay: Antimicrobial activity against Escherichia coli isolate 157T expressing beta-lactamase KPC2 and PFGE cluster 3 isolated from urine of patient by Etest; in short: as §5
Escherichia coli [26] = assay: Antimicrobial activity against Escherichia coli DH10B by Etest; conditions: K-12 DH10B
Escherichia coli [27] = assay: Antimicrobial activity against Escherichia coli isolate 157 expressing beta-lactamase KPC2, CTX-M-15, TEM and PFGE cluster 3 isolated from urine of patient by Etest
Escherichia coli [28] = assay: Antimicrobial activity against Escherichia coli isolate 386 expressing beta-lactamase KPC2, CTX-M-15, OXA-9, TEM and PFGE cluster 1 isolated from wound of patient by Etest
Escherichia coli [29] = assay: Antimicrobial activity against Escherichia coli isolate 386T expressing beta-lactamase KPC2, OXA-9 and PFGE cluster 1 isolated from wound of patient by Etest; in short: as §5
Escherichia coli [30] = assay: Antimicrobial activity against Escherichia coli isolate 544 expressing beta-lactamase KPC2, TEM and PFGE cluster 4 isolated from abscess of patient by Etest
Escherichia coli [31] = assay: Antimicrobial activity against Escherichia coli isolate 547 expressing beta-lactamase KPC2, TEM and PFGE cluster 4 isolated from blood of patient by Etest
Escherichia coli [32] = assay: Antimicrobial activity against Escherichia coli isolate 360T expressing beta-lactamase KPC2, OXA-9 and PFGE cluster 1 isolated from urine of patient by Etest; in short: as §5
Escherichia coli [33] = assay: Antimicrobial activity against Escherichia coli isolate 1679T expressing beta-lactamase KPC2, TEM and PFGE cluster 6 isolated from peritoneal fluid of patient by Etest; in short: as §5
Escherichia coli [34] = assay: Antimicrobial activity against Escherichia coli isolate 329T expressing beta-lactamase KPC2 and PFGE cluster 2 isolated from blood of patient by Etest; in short: as §5
Escherichia coli [35] = assay: Antimicrobial activity against Escherichia coli isolate 360 expressing beta-lactamase KPC2, CTX-M-15, OXA-9, TEM and PFGE cluster 1 isolated from urine of patient by Etest
Escherichia coli [36] = assay: Antimicrobial activity against Escherichia coli isolate 329 expressing beta-lactamase KPC2, CTX-M-2, TEM and PFGE cluster 2 isolated from blood of patient by Etest
Escherichia coli [37] = assay: Antimicrobial activity against Escherichia coli isolate 543 expressing beta-lactamase KPC2, CTX-M-15, TEM and PFGE cluster 4 isolated from synovial fluid of patient by Etest
Escherichia coli [38] = assay: Antimicrobial activity against Escherichia coli isolate 1679 expressing beta-lactamase KPC2, SHV-12, TEM and PFGE cluster 6 isolated from peritoneal fluid of patient by Etest

Row | Compound | MIC (Escherichia coli [20]) [µg/mL] | MIC (Escherichia coli [21]) [µg/mL] | MIC (Escherichia coli [22]) [µg/mL] | MIC (Escherichia coli [23]) [µg/mL] | MIC (Escherichia coli [24]) [µg/mL] | MIC (Escherichia coli [25]) [µg/mL] | MIC (Escherichia coli [26]) [µg/mL] | MIC (Escherichia coli [28]) [µg/mL] | MIC (Escherichia coli [29]) [µg/mL] | MIC (Escherichia coli [30]) [µg/mL] | MIC (Escherichia coli [31]) [µg/mL] | MIC (Escherichia coli [32]) [µg/mL] | MIC (Escherichia coli [33]) [µg/mL] | MIC (Escherichia coli [34]) [µg/mL] | MIC (Escherichia coli [36]) [µg/mL] | MIC (Escherichia coli [37]) [µg/mL] | MIC (Escherichia coli [38]) [µg/mL] | also measured
1 | CCN1CCN(C(=O)N[C@@H](C(=O)N[C@@H]2C(=O)N3[C@@H]2SC(C)(C)[C@@H]3C(=O)O)c2ccccc2)C(=O)C1=O [PIPERACILLIN] |  |  |  |  |  |  |  |  |  |  |  |  |  |  |  |  |  | MIC (Escherichia coli [1]): 64 µg/mL; MIC (Escherichia coli [2]): > 128 µg/mL; MIC (Escherichia coli [3]): > 128 µg/mL; MIC (Escherichia coli [4]): > 1 µg/mL; MIC (Escherichia coli [5]): > 128 µg/mL; MIC (Escherichia coli [6]): > 128 µg/mL; MIC (Escherichia coli [7]): > 128 µg/mL; MIC (Escherichia coli [8]): 64 µg/mL; MIC (Escherichia coli [9]): 64 µg/mL; MIC (Escherichia coli [10]): > 128 µg/mL; MIC (Escherichia coli [11]): > 128 µg/mL; MIC (Escherichia coli [12]): 64 µg/mL; MIC (Escherichia coli [13]): > 128 µg/mL; MIC (Escherichia coli [14]): 64 µg/mL; MIC (Escherichia coli [15]): 64 µg/mL; MIC (Escherichia coli [16]): 64 µg/mL; MIC (Escherichia coli [17]): > 128 µg/mL; MIC (Escherichia coli [18]): > 128 µg/mL; MIC (Escherichia coli [19]): 64 µg/mL
2 | CN(C)c1cc(NC(=O)CNC(C)(C)C)c(O)c2c1C[C@H]1C[C@H]3[C@H](N(C)C)C(O)=C(C(N)=O)C(=O)[C@@]3(O)C(O)=C1C2=O [TIGECYCLINE] | 0.125 (≈ 0.213 µM) | 0.19 (≈ 0.324 µM) | 0.125 (≈ 0.213 µM) | 0.19 (≈ 0.324 µM) | 0.19 (≈ 0.324 µM) | 0.19 (≈ 0.324 µM) | 0.125 (≈ 0.213 µM) | 0.75 (≈ 1.28 µM) | 0.19 (≈ 0.324 µM) | 0.38 (≈ 0.649 µM) | 0.125 (≈ 0.213 µM) | 0.125 (≈ 0.213 µM) | 0.38 (≈ 0.649 µM) | 0.125 (≈ 0.213 µM) | 0.19 (≈ 0.324 µM) | 0.19 (≈ 0.324 µM) | 0.125 (≈ 0.213 µM) | MIC (Escherichia coli [27]; isolate 157, Urine): 0.38 µg/mL (≈ 0.649 µM); MIC (Escherichia coli [35]; isolate 360, Urine): 0.75 µg/mL (≈ 1.28 µM)
3 | COLISTIN | 0.047 | 0.125 | 0.047 | 0.125 | 0.047 | 0.047 | 0.047 | 0.125 | 0.047 | 0.19 | 0.19 | 0.094 | 0.047 | 0.047 | 0.19 | 0.125 | 0.38 | MIC (Escherichia coli [27]): 0.125 µg/mL; MIC (Escherichia coli [35]): 0.19 µg/mL
